Measurements published in ChEMBL document CHEMBL4229342, “Synthesis of novel proxyphylline derivatives with dual Anti-Candida albicans and anticancer activity” (Eur J Med Chem, 2018).

Columns and labels:
Assay type in all cases: functional
Candida albicans [1] = experiment: Growth inhibition of Candida albicans ATCC 90028 at 2 ug/ml incubated for 4 hrs at 35 degC by broth microdilution method relative to control; conditions: ATCC 90028, 4 h, read-out: GI
Candida albicans [2] = experiment: Growth inhibition of Candida albicans ATCC 90028 at 0.5 ug/ml incubated for 18 hrs at 35 degC by broth microdilution method relative to control; conditions: ATCC 90028, 18 h, read-out: GI
Candida albicans [3] = experiment: Growth inhibition of Candida albicans ATCC 90028 at 16 ug/ml incubated for 18 hrs at 35 degC by broth microdilution method relative to control; conditions: ATCC 90028, 18 h, read-out: GI
Candida albicans [4] = experiment: Growth inhibition of Candida albicans ATCC 90028 at 1 ug/ml incubated for 4 hrs at 35 degC by broth microdilution method relative to control; conditions: ATCC 90028, 4 h, read-out: GI
Candida albicans [5] = experiment: Growth inhibition of Candida albicans ATCC 90028 at 0.0313 ug/ml incubated for 4 hrs at 35 degC by broth microdilution method relative to control; conditions: ATCC 90028, 4 h, read-out: GI
Candida albicans [6] = experiment: Growth inhibition of Candida albicans ATCC 90028 at 8 ug/ml incubated for 48 hrs at 35 degC by broth microdilution method relative to control; conditions: ATCC 90028, 48 h, read-out: GI
Candida albicans [7] = experiment: Growth inhibition of Candida albicans ATCC 90028 at 16 ug/ml incubated for 48 hrs at 35 degC by broth microdilution method relative to control; conditions: ATCC 90028, 48 h, read-out: GI
Candida albicans [8] = experiment: Growth inhibition of Candida albicans ATCC 90028 at 0.0313 ug/ml incubated for 18 hrs at 35 degC by broth microdilution method relative to control; conditions: ATCC 90028, 18 h, read-out: GI
Candida albicans [9] = experiment: Growth inhibition of Candida albicans ATCC 90028 at 0.25 ug/ml incubated for 18 hrs at 35 degC by broth microdilution method relative to control; conditions: ATCC 90028, 18 h, read-out: GI
MCF7 [10] = experiment: Antiproliferative activity against human MCF7 cells assessed as cell viability at 100 uM after 72 hrs by MTT assay; conditions: MCF7, 72 h, read-out: Activity
In short: (§1)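 MTT viability assay in CCRF-CEM and MCF-7 cells after 72 h exposure at 25, 50, 100 and 200 µM. Results are relative to control cells without inhibitor in 0.5% DMSO. Done in triplicate; values are means ± SD of three independent experiments.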

Candida albicans [11] = experiment: Growth inhibition of Candida albicans ATCC 90028 at 1 ug/ml incubated for 18 hrs at 35 degC by broth microdilution method relative to control; conditions: ATCC 90028, 18 h, read-out: GI
Candida albicans [12] = experiment: Growth inhibition of Candida albicans ATCC 90028 at 0.0625 ug/ml incubated for 18 hrs at 35 degC by broth microdilution method relative to control; conditions: ATCC 90028, 18 h, read-out: GI
Candida albicans [13] = experiment: Growth inhibition of Candida albicans ATCC 90028 at 0.125 ug/ml incubated for 18 hrs at 35 degC by broth microdilution method relative to control; conditions: ATCC 90028, 18 h, read-out: GI
MCF7 [14] = experiment: Antiproliferative activity against human MCF7 cells assessed as cell viability at 50 uM after 72 hrs by MTT assay; conditions: MCF7, 72 h, read-out: Activity; in short: as §1
Candida albicans [15] = experiment: Growth inhibition of Candida albicans ATCC 90028 at 8 ug/ml incubated for 4 hrs at 35 degC by broth microdilution method relative to control; conditions: ATCC 90028, 4 h, read-out: GI
CCRF-CEM [16] = experiment: Antiproliferative activity against human CCRF-CEM cells assessed as cell viability at 25 uM after 72 hrs by MTT assay; conditions: read-out: Activity; in short: as §1
Candida albicans [17] = experiment: Growth inhibition of Candida albicans ATCC 90028 at 0.0625 ug/ml incubated for 4 hrs at 35 degC by broth microdilution method relative to control; conditions: ATCC 90028, 4 h, read-out: GI
Candida albicans [18] = experiment: Growth inhibition of Candida albicans ATCC 90028 at 0.125 ug/ml incubated for 4 hrs at 35 degC by broth microdilution method relative to control; conditions: ATCC 90028, 4 h, read-out: GI
MCF7 [19] = experiment: Antiproliferative activity against human MCF7 cells assessed as cell viability at 25 uM after 72 hrs by MTT assay; conditions: MCF7, 72 h, read-out: Activity; in short: as §1
Candida albicans [20] = experiment: Growth inhibition of Candida albicans ATCC 90028 at 0.5 ug/ml incubated for 4 hrs at 35 degC by broth microdilution method relative to control; conditions: ATCC 90028, 4 h, read-out: GI
CCRF-CEM [21] = experiment: Antiproliferative activity against human CCRF-CEM cells assessed as cell viability at 200 uM after 72 hrs by MTT assay; conditions: read-out: Activity; in short: as §1
Candida albicans [22] = experiment: Growth inhibition of Candida albicans ATCC 90028 at 4 ug/ml incubated for 18 hrs at 35 degC by broth microdilution method relative to control; conditions: ATCC 90028, 18 h, read-out: GI
CCRF-CEM [23] = experiment: Antiproliferative activity against human CCRF-CEM cells assessed as cell viability at 50 uM after 72 hrs by MTT assay; conditions: read-out: Activity; in short: as §1
Candida albicans [24] = experiment: Fungicidal activity against Candida albicans ATCC 90028 assessed as log reduction in cell viability at 16 ug/ml after 48 hrs at 35 degC
In short: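 MFC assay on C. albicans ATCC 90028 following M27-A3, at the molar equivalent of 16 µg/mL. CFU of treated cells were compared with CFU of the untreated inoculum. Activity is given as lg R = lg CFU/mL control − lg CFU/mL treated, and lg R ≥3 was defined as fungicidal. Values are means of two independent experiments.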

CCRF-CEM [25] = experiment: Antiproliferative activity against human CCRF-CEM cells assessed as cell viability at 100 uM after 72 hrs by MTT assay; conditions: read-out: Activity; in short: as §1
Candida albicans [26] = experiment: Growth inhibition of Candida albicans ATCC 90028 at 0.25 ug/ml incubated for 4 hrs at 35 degC by broth microdilution method relative to control; conditions: ATCC 90028, 4 h, read-out: GI
Candida albicans [27] = experiment: Growth inhibition of Candida albicans ATCC 90028 at 2 ug/ml incubated for 18 hrs at 35 degC by broth microdilution method relative to control; conditions: ATCC 90028, 18 h, read-out: GI
Candida albicans [28] = experiment: Growth inhibition of Candida albicans ATCC 90028 at 8 ug/ml incubated for 18 hrs at 35 degC by broth microdilution method relative to control; conditions: ATCC 90028, 18 h, read-out: GI
MCF7 [29] = experiment: Antiproliferative activity against human MCF7 cells assessed as cell viability at 200 uM after 72 hrs by MTT assay; conditions: MCF7, 72 h, read-out: Activity; in short: as §1

| Structure (SMILES) | inhibition of growth at 2 µg/mL (Candida albicans [1]) [%] | inhibition of growth at 0.5 µg/mL (Candida albicans [2]) [%] | inhibition of growth at 16 µg/mL (Candida albicans [3]) [%] | inhibition of growth at 1 µg/mL (Candida albicans [4]) [%] | inhibition of growth at 0.0313 µg/mL (Candida albicans [5]) [%] | inhibition of growth at 8 µg/mL (Candida albicans [6]) [%] | inhibition of growth at 16 µg/mL (Candida albicans [7]) [%] | inhibition of growth at 0.0313 µg/mL (Candida albicans [8]) [%] | inhibition of growth at 0.25 µg/mL (Candida albicans [9]) [%] | viability at 100 µM (MCF7 [10]) [%] | inhibition of growth at 1 µg/mL (Candida albicans [11]) [%] | inhibition of growth at 0.0625 µg/mL (Candida albicans [12]) [%] | inhibition of growth at 0.125 µg/mL (Candida albicans [13]) [%] | viability at 50 µM (MCF7 [14]) [%] | inhibition of growth at 8 µg/mL (Candida albicans [15]) [%] | viability at 25 µM (CCRF-CEM [16]) [%] | inhibition of growth at 0.0625 µg/mL (Candida albicans [17]) [%] | inhibition of growth at 0.125 µg/mL (Candida albicans [18]) [%] | viability at 25 µM (MCF7 [19]) [%] | inhibition of growth at 0.5 µg/mL (Candida albicans [20]) [%] | further results |
| --- | --- | --- | --- | --- | --- | --- | --- | --- | --- | --- | --- | --- | --- | --- | --- | --- | --- | --- | --- | --- | --- |
| CC(Cn1cnc2c1c(=O)n(C)c(=O)n2C)OC(=O)N1c2ccccc2Sc2ccccc21 (configuration not stated) | 99.2 | 99.8 | 100 | 99 | 99.3 | 99.2 | 99.2 | 100 | 100 | 73.4 | 99.8 | 99.9 | 99.9 | 89.9 | 99.5 | 105 | 99.2 | 99.2 | 90.5 | 99.5 | viability at 200 µM (CCRF-CEM [21]): 47.1%; inhibition of growth at 4 µg/mL (Candida albicans [22]): 99.9%; viability at 50 µM (CCRF-CEM [23]): 77.4%; log(activity) (Candida albicans [24]): 0.3; viability at 100 µM (CCRF-CEM [25]): 33.8%; inhibition of growth at 0.25 µg/mL (Candida albicans [26]): 99.5%; inhibition of growth at 2 µg/mL (Candida albicans [27]): 99.8%; inhibition of growth at 8 µg/mL (Candida albicans [28]): 99.7%; viability at 200 µM (MCF7 [29]): 37% |
| CC(Cn1cnc2c1c(=O)n(C)c(=O)n2C)OC(=O)Sc1ccccc1 (configuration not stated) | 99.3 | 99.9 | 99.8 | 99.5 | 99.3 | 99.2 | 99.5 | 99.8 | 100 | 69.9 | 99.9 | 99.7 | 99.5 | 81.9 | 99.5 | 53.9 | 99.1 | 99.1 | 86.8 | 99.4 | viability at 200 µM (CCRF-CEM [21]): 0.5%; inhibition of growth at 4 µg/mL (Candida albicans [22]): 99.8%; viability at 50 µM (CCRF-CEM [23]): 37.1%; log(activity) (Candida albicans [24]): 0.1; viability at 100 µM (CCRF-CEM [25]): 14.5%; inhibition of growth at 0.25 µg/mL (Candida albicans [26]): 99.5%; inhibition of growth at 2 µg/mL (Candida albicans [27]): 100%; inhibition of growth at 8 µg/mL (Candida albicans [28]): 100%; viability at 200 µM (MCF7 [29]): 43.1% |
| CC(Cn1cnc2c1c(=O)n(C)c(=O)n2C)OC(=O)Nc1ccccc1 (configuration not stated) | 99.4 | 100 | 100 | 99.3 | 99.4 | 99.2 | 99.1 | 100 | 100 | 84.7 | 99.9 | 100 | 100 | 83.6 | 99.2 | 78.9 | 99.3 | 99.3 | 91.9 | 99.2 | viability at 200 µM (CCRF-CEM [21]): 38.5%; inhibition of growth at 4 µg/mL (Candida albicans [22]): 99.7%; viability at 50 µM (CCRF-CEM [23]): 73.1%; log(activity) (Candida albicans [24]): 0.6; viability at 100 µM (CCRF-CEM [25]): 53.5%; inhibition of growth at 0.25 µg/mL (Candida albicans [26]): 99.2%; inhibition of growth at 2 µg/mL (Candida albicans [27]): 100%; inhibition of growth at 8 µg/mL (Candida albicans [28]): 99.9%; viability at 200 µM (MCF7 [29]): 81% |
